Screening results as filed in PubChem.
PHOSPHO1 block = PHOSPHO1 (human) inhibition. recombinant PHOSPHO1, absorbance phosphatase assay. inhibition, % at 13.3 µM. 290,000 tested, 1.1% active. AID 1565; in the data active means inhibition above about 60%
Target sequence (Q8TCT1 whole entry, looked up): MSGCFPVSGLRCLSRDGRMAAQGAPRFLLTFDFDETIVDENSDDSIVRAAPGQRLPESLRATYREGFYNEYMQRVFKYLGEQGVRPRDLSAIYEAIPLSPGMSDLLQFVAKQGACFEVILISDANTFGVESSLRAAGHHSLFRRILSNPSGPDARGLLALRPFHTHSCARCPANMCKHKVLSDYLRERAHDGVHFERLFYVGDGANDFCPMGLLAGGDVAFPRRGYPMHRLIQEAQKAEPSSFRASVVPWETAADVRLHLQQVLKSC
ABCG2 block = inhibitors of human ABCG2 transporter, ABCB1 counter-screen | inhibition, % at 6.6 µM | AID 1325 | IgMXP3 cells, JC-1 efflux, flow cytometry | 190,000 tested, 0.1% active;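 active means inhibition above 80%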
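Test system: IgMXP3 (ABCG2) plus far-red-tagged CCRF-Adr (ABCB1) cells. Reagent: JC-1 dye as substrate. Timing: 10 min exposure at 25 °C with rotation, no wash. Measured by: flow cytometric JC-1 green MFI at 530 nm. Read-out: percent efflux inhibition, scaled nicardipine 100% to DMSO 0%. Control set: nicardipine and DMSO wells.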
HSV augment = HSV replication enhancement | HSV replication augmentation in cells, fold increase | maximum fold increase | 220,000 tested, 0.005% active | AID 1956; in the data active means maximum fold increase above about 1.5; inconclusive means no clear call, values can overlap the other calls; tested in PC3 cells
ABCB1 inh = blocks JC-1 efflux by human ABCB1 transporter; P08183; CCRF-Adr cells, flow cytometry; inhibition, % at 6.6 µM; 190,000 tested, 0.067% active; AID 1326; in the data active means inhibition above about 40%;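 further: higher value means more JC-1 retained so stronger ABCB1 efflux block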
PKD1 kinase inh = inhibitors of human PKD1 kinase; Q15139; PKD1 kinase fluorescence polarization assay; inhibition, % (test concentration not listed); 200,000 tested, 0.056% active; AID 797; in the data active means inhibition above about 50%
NCF1 inh = inhibitors of human p47phox binding; P14598; p47phox/p22phox peptide binding, fluorescence polarization, 2 h; inhibition, % at 24.7 µM; 220,000 tested, 0.53% active; AID 1274;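 active means inhibition above about 30%, limit read from the data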
Target sequence (P14598 whole entry, looked up): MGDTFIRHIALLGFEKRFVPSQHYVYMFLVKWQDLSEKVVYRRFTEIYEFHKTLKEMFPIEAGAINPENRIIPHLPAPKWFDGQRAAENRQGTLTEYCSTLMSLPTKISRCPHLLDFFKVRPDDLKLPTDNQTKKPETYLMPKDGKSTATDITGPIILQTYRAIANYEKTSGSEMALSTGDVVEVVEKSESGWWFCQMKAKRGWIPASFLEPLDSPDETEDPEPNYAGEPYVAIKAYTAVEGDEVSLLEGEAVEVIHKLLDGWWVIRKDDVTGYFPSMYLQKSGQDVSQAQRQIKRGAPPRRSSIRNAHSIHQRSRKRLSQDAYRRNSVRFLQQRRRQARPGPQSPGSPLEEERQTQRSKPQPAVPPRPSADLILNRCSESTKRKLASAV
Large screens that a line does not name were inactive. Shown are actives, neighbours in structure and some others; about 1.6% of the full set was active somewhere.

COC(=O)c1cccc(N2C(=O)c3ccccc3S2(=O)=O)c1	PHOSPHO1 block 92.1
Cc1ccc(N2C(=O)SC(Cc3ccccc3)C2=O)cc1 (stereo not drawn)	none (no result: ABCG2 block, ABCB1 inh, PKD1 kinase inh)
COc1ccc2sc(NC(=O)c3ccco3)nc2c1	PHOSPHO1 block 96
Cc1cccc(NC(=O)c2cnn3ccccc23)c1C	none (no result: ABCG2 block, ABCB1 inh, PKD1 kinase inh)
COc1cc(OC)c(C2CC(=O)N3CN(c4ccc(C)cc4)CSC3=C2C#N)cc1OC (stereo not drawn)	PHOSPHO1 block 95.7 (no result: HSV augment)
O=C(O)C1CC=CCC1C(=O)NCc1ccc2c(c1)OCO2 (stereo not drawn)	none
COc1ccc(CN(CC2CCCO2)S(=O)(=O)c2ccc(C(=O)O)cc2)cc1OC (stereo not drawn)	PHOSPHO1 block 97.1
CC[n+]1ccc(/C=C/c2ccc(N(C)C)cc2)c2ccccc21	none
CC(C)n1cc(/C=N/NC(=O)COc2cccc3cccnc23)c2ccccc21	NCF1 inh 45.5
CN(O)C(=O)Nc1ccc([N+](=O)[O-])cc1	NCF1 inh 128.1
CCOC(=O)NC(CC(=O)O)c1ccc(OC)c(OC)c1 (stereo not drawn)	NCF1 inh 68.0
COc1ccc2cc3cc(C(=O)NCCCN4CCc5ccccc5C4)sc3nc2c1	NCF1 inh 73
COc1ccc(CCn2c(SCC(=O)Nc3cc(C)on3)nc3ccsc3c2=O)cc1OC	NCF1 inh 49 (no result: HSV augment)
N#Cc1c(Sc2ncc(C(F)(F)F)cc2Cl)nsc1C/C=N\OCc1c(F)cccc1Cl	PHOSPHO1 block 79 (no result: ABCG2 block, ABCB1 inh)
Nc1ccc(SC(F)(F)F)cc1	none
CC(C)c1cc(=O)n2[nH]c(SCc3ccccc3)nc2n1	PHOSPHO1 block 62.7 (no result: ABCG2 block, HSV augment, ABCB1 inh, PKD1 kinase inh, NCF1 inh)
Cc1c(N=C2NN=C(c3c[nH]c4ccccc34)CS2)c(=O)n(-c2ccccc2)n1C	none (no result: ABCG2 block, ABCB1 inh, PKD1 kinase inh)
COc1ccc2cc(C(=O)C3CCCN(Cc4cnc(N5CCOCC5)s4)C3)ccc2c1 (stereo not drawn)	PHOSPHO1 block 60.1
CCc1nc(CN2CCCC(C(=O)c3ccc4c5c(cccc35)CC4)C2)c(C)[nH]1 (stereo not drawn)	PHOSPHO1 block 60.1
CC(=O)NN1C(=O)/C(=C\c2ccc(Br)o2)SC1=S	none
Cc1csc(SCC(=O)NCCc2ccc(Cl)cc2Cl)n1	none
O=C(O)CCCn1cc(NC(=O)c2c(F)cccc2F)cn1	none
CC1=NOC(=O)/C1=C\c1ccc(-c2cc(Cl)ccc2Cl)o1	none
CCOc1ccccc1NC(=O)CCCc1ccc(OC)c(C)c1	none (no result: ABCG2 block, HSV augment, ABCB1 inh, PKD1 kinase inh, NCF1 inh)
COc1ccc(S(=O)(=O)N2CCN(CC(=O)Nc3ccc(C)c(F)c3)CC2)cc1	none
O=[N+]([O-])c1ccc(N/N=C/c2ccc[nH]2)cc1	PHOSPHO1 block 90
O=C(NCc1ccc(F)cc1)C(c1ccncc1)N(C(=O)c1csnn1)C1CC1 (stereo not drawn)	none
CCN(CC)CCNS(=O)(=O)c1ccc(OC)c(Br)c1	PHOSPHO1 block 92.7
CC(Oc1ccccc1)C(=O)N=C1SC2CS(=O)(=O)CC2N1c1ccccc1 (stereo not drawn)	none (no result: ABCG2 block, HSV augment, ABCB1 inh, PKD1 kinase inh, NCF1 inh)
COC(=O)c1ccc(OC)c(CN2CCCN(Cc3cc(C)ccc3C)S2(=O)=O)c1	none (no result: ABCG2 block, HSV augment, ABCB1 inh, PKD1 kinase inh, NCF1 inh)
CC(Oc1ccc([N+](=O)[O-])cc1)C(=O)NCCCN1CCOCC1 (stereo not drawn)	PHOSPHO1 block 65.8 (no result: ABCG2 block, HSV augment, ABCB1 inh, PKD1 kinase inh, NCF1 inh)
COc1ccc([N+](=O)[O-])cc1NC(=O)COC(C)=O	PHOSPHO1 block 64.7
CC(C)c1nc(=S)n(-c2ccccc2)[nH]1	none
O=C(O)C1CCCCC1C(=O)NCCCn1ccnc1 (stereo not drawn)	NCF1 inh 36.3
COc1ccc(-c2c(C(F)(F)F)oc3cc(OCC(=O)Nc4ccccc4C(F)(F)F)ccc3c2=O)cc1OC	NCF1 inh 31.1
O=C1C(c2c(O)[nH]c3ccccc23)=Nc2ccccc21	NCF1 inh 93 (no result: ABCB1 inh, PKD1 kinase inh)
c1ccc(CC(Nc2ccccn2)c2ccccc2)cc1 (stereo not drawn)	none
O=C(NCCCn1ccnc1)C(=O)NC1CCCCC1	none
C=CCOc1ccc(CNc2nccs2)cc1OCC	none
c1ccc(CNc2nc(-c3ccccc3)nc3ccccc23)cc1	none (no result: ABCG2 block, HSV augment, ABCB1 inh, PKD1 kinase inh, NCF1 inh)
COc1ccc(N2CSC3=C(C#N)C(c4cc(OC)c(OC)cc4OC)CC(=O)N3C2)c(OC)c1 (stereo not drawn)	PHOSPHO1 block 92.8, NCF1 inh 32.7
CCn1cc(CN2CCC(n3nccc3NC(=O)c3ccccc3C)CC2)cn1	none (no result: ABCG2 block, HSV augment, ABCB1 inh, PKD1 kinase inh, NCF1 inh)
CCOc1ccc2ccccc2c1CNCCc1ccc(S(N)(=O)=O)cc1	none (no result: ABCG2 block, HSV augment, ABCB1 inh, PKD1 kinase inh, NCF1 inh)
CCC(=O)N1c2ccc(S(=O)(=O)N3CCN(c4ccccc4Cl)CC3)cc2CC1C (stereo not drawn)	none (no result: ABCG2 block, HSV augment, ABCB1 inh, PKD1 kinase inh, NCF1 inh)
COC(=O)c1ccc(NS(=O)(=O)c2cccc3cccnc23)cc1	NCF1 inh 49.1
CC(C)(C)C1=Nn2c(nnc2-c2ccccn2)SC1	PHOSPHO1 block 63.2
CC(=O)Nc1ccc(NC(=O)CS(=O)(=O)c2cn(CC(=O)N3CCCC3)c3ccccc23)cc1	none (no result: ABCG2 block, HSV augment, ABCB1 inh, PKD1 kinase inh, NCF1 inh)
CCOc1ccccc1-n1nnnc1SCC(=O)O	none (no result: ABCG2 block, ABCB1 inh, PKD1 kinase inh)
C[N+]1(CCOS(=O)C23CC4CC(CC(C4)C2)C3)CCOCC1 (stereo not drawn)	PHOSPHO1 block 81.0
CC(=O)c1cccc(OCc2cc(C(=O)N3CCC(N4CCCCC4)CC3)no2)c1	PHOSPHO1 block 64.0 (no result: ABCG2 block, HSV augment, ABCB1 inh, PKD1 kinase inh, NCF1 inh)
O=C(NCC(=O)N(Cc1ccccc1)C(C(=O)NC1CCCC1)c1ccncc1)c1ccco1 (stereo not drawn)	none
Cc1c(C(=O)Nc2ccc(F)cc2)cn2c(nc3ccccc32)c1C#N	none (no result: ABCG2 block, ABCB1 inh, PKD1 kinase inh)
C=CCn1c(SCC(=O)Nc2cc(OC)c(NC(=O)c3ccco3)cc2OC)nnc1-c1ccncc1	none
COc1ccc(C(=O)Nc2ccc(C3CC3(Cl)Cl)cc2)cc1 (stereo not drawn)	PHOSPHO1 block 71.4
COc1ccc(C(=O)Nc2ccc(Cl)cc2C(=O)NCc2ccco2)cc1	none
COc1ccc(-c2[nH]ncc2CN(C)CCc2c(C)n[nH]c2C)c(F)c1	PHOSPHO1 block 67
CCc1ccc(OCc2n[nH]c(=S)n2Cc2ccccc2)cc1	PHOSPHO1 block 90
COc1cccc(/C=N/Nc2ccc(C(=O)O)cc2)c1O	none (no result: NCF1 inh)
CCOC(=O)CCC(=O)Nc1ccc(S(=O)(=O)N2CCCC2)cc1	none
S=c1[nH]cc(-c2ccc(Cl)cc2)n1Cc1ccccc1	none (no result: ABCG2 block, ABCB1 inh, PKD1 kinase inh)
